Measured values from ChEMBL document CHEMBL4229530, “5-Adamantan thiadiazole-based thiazolidinones as antimicrobial agents. Design, synthesis, molecular docking and evaluation” (2018).
In brackets after ≈: the same amount, converted by molar mass.

Key:
Escherichia coli [1] = experiment: Antibacterial activity against Escherichia coli ATCC 35210 after 24 hrs by INT dye based microdilution assay; assay type: functional; conditions: ATCC 35210, 24 h
Procedure, shortened: (§1)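 Broth microdilution in tryptic soy broth: overnight bacterial culture adjusted to 1×10^5 CFU/mL, 1.0×10^4 CFU per well; compounds dissolved in 5% DMSO, tested at 0.001-1.0 mg/ml; 24 h at 37°C. Streptomycin and ampicillin as positive controls, 5% DMSO as negative control; duplicate, repeated three times.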

Pseudomonas aeruginosa [2] = experiment: Antibacterial activity against Pseudomonas aeruginosa ATCC 27853 after 24 hrs by INT dye based microdilution assay; assay type: functional; conditions: ATCC 27853, 24 h; procedure, shortened: as §1
Escherichia coli [3] = experiment: Antibacterial activity against drug-resistant Escherichia coli after 24 hrs by INT dye based microdilution assay; assay type: functional
Procedure, shortened: (§2)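 Broth microdilution in tryptic soy broth. Overnight culture adjusted to 1×10^5 CFU/mL, giving 1.0×10^4 CFU per well. Compounds dissolved in 5% DMSO and tested at 0.001-1.0 mg/ml. Plates incubated 24 h at 37°C. INT (0.2 mg/mL) then added, with 30 min at 37°C. Duplicate, repeated three times.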

Enterobacter cloacae = experiment: Antibacterial activity against Enterobacter cloacae after 24 hrs by INT dye based microdilution assay; assay type: functional; procedure, shortened: as §1
Bacillus cereus = experiment: Antibacterial activity against Bacillus cereus after 24 hrs by INT dye based microdilution assay; assay type: functional; procedure, shortened: as §1
Salmonella typhimurium = experiment: Antibacterial activity against Salmonella typhimurium ATCC 13311 after 24 hrs by INT dye based microdilution assay; assay type: functional, Salmonella enterica subsp. enterica serovar Typhimurium; conditions: Salmonella enterica, ATCC 13311, 24 h; procedure, shortened: as §1
Staphylococcus aureus [4] = experiment: Antibacterial activity against Staphylococcus aureus ATCC 6538 after 24 hrs by INT dye based microdilution assay; assay type: functional; conditions: ATCC 6538, 24 h; procedure, shortened: as §1
Pseudomonas aeruginosa [5] = experiment: Antibacterial activity against drug-resistant Pseudomonas aeruginosa after 24 hrs by INT dye based microdilution assay; assay type: functional; procedure, shortened: as §2
Micrococcus flavus = experiment: Antibacterial activity against Micrococcus flavus ATCC 10240 after 24 hrs by INT dye based microdilution assay; assay type: functional; conditions: ATCC 10240, 24 h; procedure, shortened: as §1
Staphylococcus aureus [6] = experiment: Antibacterial activity against methicillin-resistant Staphylococcus aureus after 24 hrs by INT dye based microdilution assay; assay type: functional; procedure, shortened: as §2
Listeria monocytogenes = experiment: Antibacterial activity against Listeria monocytogenes NCTC 7973 after 24 hrs by INT dye based microdilution assay; assay type: functional; conditions: NCTC 7973, 24 h; procedure, shortened: as §1
Aspergillus ochraceus = experiment: Antifungal activity against Aspergillus ochraceus ATCC 12066 after 72 hrs by serial dilution assay; assay type: functional; conditions: ATCC 12066, 72 h
Procedure, shortened: (§3)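 Modified microdilution: fungal spores washed off malt agar with sterile 0.85% saline plus 0.1% Tween 80, adjusted to about 1.0×10^5 per 100 µL well. Compounds in 5% DMSO (0.001-1.0 mg/ml) in malt broth; 72 h at 28°C on rotary shaker (160 rpm). MIC is lowest concentration without visible growth under binocular microscope. Bifonazole and ketoconazole controls (1-3500 µg/mL); three independent experiments in duplicate.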

Penicillium verrucosum = experiment: Antifungal activity against Penicillium cyclopium var verucosum after 72 hrs by serial dilution assay; assay type: functional; procedure, shortened: as §3
Aspergillus fumigatus = experiment: Antifungal activity against Aspergillus fumigatus isolate 1022 after 72 hrs by serial dilution assay; assay type: functional; conditions: isolate 1022, 72 h; procedure, shortened: as §3
Aspergillus niger = experiment: Antifungal activity against Aspergillus niger ATCC 6275 after 72 hrs by serial dilution assay; assay type: functional; conditions: ATCC 6275, 72 h; procedure, shortened: as §3
Talaromyces funiculosus = experiment: Antifungal activity against Penicillium funiculosum ATCC 36839 after 72 hrs by serial dilution assay; assay type: functional; conditions: ATCC 36839, 72 h; procedure, shortened: as §3
Trichoderma viride = experiment: Antifungal activity against Trichoderma viride IAM 5061 after 72 hrs by serial dilution assay; assay type: functional; conditions: IAM 5061, 72 h; procedure, shortened: as §3
Penicillium ochrochloron = experiment: Antifungal activity against Penicillium ochrochloron ATCC 9112 after 72 hrs by serial dilution assay; assay type: functional; conditions: ATCC 9112, 72 h; procedure, shortened: as §3
Aspergillus versicolor = experiment: Antifungal activity against Aspergillus versicolor ATCC 11730 after 72 hrs by serial dilution assay; assay type: functional; conditions: ATCC 11730, 72 h; procedure, shortened: as §3

CN[C@@H]1[C@H](O[C@H]2[C@H](O[C@H]3[C@H](O)[C@@H](O)[C@H](N=C(N)N)[C@@H](O)[C@@H]3N=C(N)N)O[C@@H](C)[C@]2(O)C=O)O[C@@H](CO)[C@H](O)[C@H]1O [STREPTOMYCIN]
MIC (Escherichia coli [1]): 0.172 µM (≈ 0.1 µg/mL)
MIC (Pseudomonas aeruginosa [2]): 172 µM (≈ 100 µg/mL)
MIC (Escherichia coli [3]): 0.258 µM (≈ 0.15 µg/mL)
MIC (Enterobacter cloacae): 43 µM (≈ 25 µg/mL)
MIC (Bacillus cereus): 43 µM (≈ 25 µg/mL)
MIC (Salmonella typhimurium): 172 µM (≈ 100 µg/mL)
MIC (Staphylococcus aureus [4]): 0.172 µM (≈ 0.1 µg/mL)
MIC (Pseudomonas aeruginosa [5]): 129 µM (≈ 75 µg/mL)
MIC (Micrococcus flavus): 86 µM (≈ 50 µg/mL)
MIC (Staphylococcus aureus [6]): 0.258 µM (≈ 0.15 µg/mL)
MIC (Listeria monocytogenes): 258 µM (≈ 150 µg/mL)

O=C1N/C(=N\c2nnc(C34CC5CC(CC(C5)C3)C4)s2)S/C1=C/c1ccc([N+](=O)[O-])cc1
MIC (Escherichia coli [1]): 0.022 µM (≈ 0.0103 µg/mL)
MIC (Aspergillus ochraceus): 12.3 µM (≈ 5.75 µg/mL)
MIC (Pseudomonas aeruginosa [2]): 22 µM (≈ 10.3 µg/mL)
MIC (Escherichia coli [3]): 0.006 µM (≈ 0.00281 µg/mL)
MIC (Enterobacter cloacae): 18 µM (≈ 8.42 µg/mL)
MIC (Bacillus cereus): 16.5 µM (≈ 7.72 µg/mL)
MIC (Penicillium verrucosum): 0.0165 µM (≈ 0.00772 µg/mL)
MIC (Salmonella typhimurium): 16.5 µM (≈ 7.72 µg/mL)
MIC (Staphylococcus aureus [4]): 0.0165 µM (≈ 0.00772 µg/mL)
MIC (Aspergillus fumigatus): 8 µM (≈ 3.74 µg/mL)
MIC (Aspergillus niger): 16.5 µM (≈ 7.72 µg/mL)
MIC (Talaromyces funiculosus): 12.3 µM (≈ 5.75 µg/mL)
MIC (Trichoderma viride): 6 µM (≈ 2.81 µg/mL)
MIC (Pseudomonas aeruginosa [5]): 8 µM (≈ 3.74 µg/mL)
MIC (Penicillium ochrochloron): 8 µM (≈ 3.74 µg/mL)
MIC (Micrococcus flavus): 22 µM (≈ 10.3 µg/mL)
MIC (Aspergillus versicolor): 8 µM (≈ 3.74 µg/mL)
MIC (Staphylococcus aureus [6]): 0.008 µM (≈ 0.00374 µg/mL)
MIC (Listeria monocytogenes): 33 µM (≈ 15.4 µg/mL)

O=C1N/C(=N\c2nnc(C34CC5CC(CC(C5)C3)C4)s2)S/C1=C/c1ccccc1[N+](=O)[O-]
MIC (Escherichia coli [1]): 0.0322 µM (≈ 0.0151 µg/mL)
MIC (Aspergillus ochraceus): 321 µM (≈ 150 µg/mL)
MIC (Pseudomonas aeruginosa [2]): 32.2 µM (≈ 15.1 µg/mL)
MIC (Escherichia coli [3]): 0.175 µM (≈ 0.0818 µg/mL)
MIC (Enterobacter cloacae): 32.2 µM (≈ 15.1 µg/mL)
MIC (Bacillus cereus): 32.2 µM (≈ 15.1 µg/mL)
MIC (Penicillium verrucosum): 0.321 µM (≈ 0.15 µg/mL)
MIC (Salmonella typhimurium): 32.2 µM (≈ 15.1 µg/mL)
MIC (Staphylococcus aureus [4]): 0.0322 µM (≈ 0.0151 µg/mL)
MIC (Aspergillus fumigatus): 321 µM (≈ 150 µg/mL)
MIC (Aspergillus niger): 482 µM (≈ 225 µg/mL)
MIC (Talaromyces funiculosus): 482 µM (≈ 225 µg/mL)
MIC (Trichoderma viride): 321 µM (≈ 150 µg/mL)
MIC (Pseudomonas aeruginosa [5]): 175 µM (≈ 81.8 µg/mL)
MIC (Penicillium ochrochloron): 321 µM (≈ 150 µg/mL)
MIC (Micrococcus flavus): 32.2 µM (≈ 15.1 µg/mL)
MIC (Aspergillus versicolor): 321 µM (≈ 150 µg/mL)
MIC (Staphylococcus aureus [6]): 0.175 µM (≈ 0.0818 µg/mL)
MIC (Listeria monocytogenes): 32.2 µM (≈ 15.1 µg/mL)

COc1ccc(/C=C2/S/C(=N/c3nnc(C45CC6CC(CC(C6)C4)C5)s3)NC2=O)cc1
MIC (Escherichia coli [1]): 0.0995 µM (≈ 0.045 µg/mL)
MIC (Aspergillus ochraceus): 99.8 µM (≈ 45.2 µg/mL)
MIC (Pseudomonas aeruginosa [2]): 99.5 µM (≈ 45 µg/mL)
MIC (Escherichia coli [3]): 0.0553 µM (≈ 0.025 µg/mL)
MIC (Enterobacter cloacae): 99.5 µM (≈ 45 µg/mL)
MIC (Bacillus cereus): 99.5 µM (≈ 45 µg/mL)
MIC (Penicillium verrucosum): 0.0998 µM (≈ 0.0452 µg/mL)
MIC (Salmonella typhimurium): 44.8 µM (≈ 20.3 µg/mL)
MIC (Staphylococcus aureus [4]): 0.0448 µM (≈ 0.0203 µg/mL)
MIC (Aspergillus fumigatus): 99.8 µM (≈ 45.2 µg/mL)
MIC (Aspergillus niger): 179 µM (≈ 81 µg/mL)
MIC (Talaromyces funiculosus): 99.8 µM (≈ 45.2 µg/mL)
MIC (Trichoderma viride): 179 µM (≈ 81 µg/mL)
MIC (Pseudomonas aeruginosa [5]): 111 µM (≈ 50.1 µg/mL)
MIC (Penicillium ochrochloron): 99.8 µM (≈ 45.2 µg/mL)
MIC (Micrococcus flavus): 99.5 µM (≈ 45 µg/mL)
MIC (Aspergillus versicolor): 99.8 µM (≈ 45.2 µg/mL)
MIC (Staphylococcus aureus [6]): 0.111 µM (≈ 0.0501 µg/mL)
MIC (Listeria monocytogenes): 44.8 µM (≈ 20.3 µg/mL)

Cc1ccc(/C=C2/S/C(=N/c3nnc(C45CC6CC(CC(C6)C4)C5)s3)NC2=O)cc1
MIC (Escherichia coli [1]): 0.115 µM (≈ 0.05 µg/mL)
MIC (Aspergillus ochraceus): 183 µM (≈ 79.9 µg/mL)
MIC (Pseudomonas aeruginosa [2]): 115 µM (≈ 50 µg/mL)
MIC (Escherichia coli [3]): 0.115 µM (≈ 0.0501 µg/mL)
MIC (Enterobacter cloacae): 115 µM (≈ 50 µg/mL)
MIC (Bacillus cereus): 115 µM (≈ 50 µg/mL)
MIC (Penicillium verrucosum): 0.183 µM (≈ 0.0801 µg/mL)
MIC (Salmonella typhimurium): 59.3 µM (≈ 25.9 µg/mL)
MIC (Staphylococcus aureus [4]): 0.115 µM (≈ 0.05 µg/mL)
MIC (Aspergillus fumigatus): 367 µM (≈ 160 µg/mL)
MIC (Aspergillus niger): 183 µM (≈ 79.9 µg/mL)
MIC (Talaromyces funiculosus): 183 µM (≈ 79.9 µg/mL)
MIC (Trichoderma viride): 367 µM (≈ 160 µg/mL)
MIC (Pseudomonas aeruginosa [5]): 115 µM (≈ 50.1 µg/mL)
MIC (Penicillium ochrochloron): 183 µM (≈ 79.9 µg/mL)
MIC (Micrococcus flavus): 115 µM (≈ 50 µg/mL)
MIC (Aspergillus versicolor): 183 µM (≈ 79.9 µg/mL)
MIC (Staphylococcus aureus [6]): 0.115 µM (≈ 0.0501 µg/mL)
MIC (Listeria monocytogenes): 59.3 µM (≈ 25.9 µg/mL)

O=C1N/C(=N\c2nnc(C34CC5CC(CC(C5)C3)C4)s2)S/C1=C/c1c(Cl)cccc1Cl
MIC (Escherichia coli [1]): 0.0407 µM (≈ 0.02 µg/mL)
MIC (Aspergillus ochraceus): 92 µM (≈ 45.2 µg/mL)
MIC (Pseudomonas aeruginosa [2]): 40.7 µM (≈ 20 µg/mL)
MIC (Escherichia coli [3]): 0.0305 µM (≈ 0.015 µg/mL)
MIC (Enterobacter cloacae): 21.4 µM (≈ 10.5 µg/mL)
MIC (Bacillus cereus): 40.7 µM (≈ 20 µg/mL)
MIC (Penicillium verrucosum): 0.122 µM (≈ 0.06 µg/mL)
MIC (Salmonella typhimurium): 40.7 µM (≈ 20 µg/mL)
MIC (Staphylococcus aureus [4]): 0.0407 µM (≈ 0.02 µg/mL)
MIC (Aspergillus fumigatus): 61 µM (≈ 30 µg/mL)
MIC (Aspergillus niger): 61 µM (≈ 30 µg/mL)
MIC (Talaromyces funiculosus): 61 µM (≈ 30 µg/mL)
MIC (Trichoderma viride): 122 µM (≈ 60 µg/mL)
MIC (Pseudomonas aeruginosa [5]): 61.1 µM (≈ 30 µg/mL)
MIC (Penicillium ochrochloron): 61 µM (≈ 30 µg/mL)
MIC (Micrococcus flavus): 40.7 µM (≈ 20 µg/mL)
MIC (Aspergillus versicolor): 61 µM (≈ 30 µg/mL)
MIC (Staphylococcus aureus [6]): 0.0611 µM (≈ 0.03 µg/mL)
MIC (Listeria monocytogenes): 21.4 µM (≈ 10.5 µg/mL)
